Experimental data as given in article PMC8859983 (Biomaterials science, 2020).
Entries after “also recorded” stand apart in the source; their conditions may differ.

Experiments:
[1] = target: T1, recombinant human MT1-MMP (Homo sapiens, UniProt P50281); test: Effect of binding peptide on catalysis of P-1 by MT1-MMP; type: biochemical; conditions: binding peptide 0.47 μM to 640 μM, pre-incubated with MT1-MMP
Procedure, shortened: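 His-tagged human MT1-MMP catalytic plus hinge domains (Tyr112–Ile318) expressed in E. coli BL21(DE3)pLysS. Purified on Ni-NTA in urea and refolded by gradient dialysis. Enzyme pre-incubated with binding peptide (0.47–640 μM) before cleavage of FRET peptide substrate. Ex 328/Em 393 nm.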

recombinant MT1-MMP = test: Fluorescence activation; type: biochemical, human; conditions: for selectivity for MT1-MMP compared with MMP-2 / activation efficiency by MT1-MMP: 1 μM probe; for selectivity for MT1-MMP compared with MMP-2: 15 nM enzyme, 37 °C; for activation efficiency by MT1-MMP: 15 nM MT1-MMP, 7 min incubation at 37 °C
Procedure, shortened: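 Catalysis velocity: FRET probes at 1 μM incubated with 15 nM refolded recombinant MT1-MMP for 7 min at 37 °C. Fluorescence from substrate hydrolysis recorded at the set time.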

[2] = target: T1, recombinant human MT1-MMP; test: Enzyme kinetics of fluorogenic probes, FRET peptide cleavage assay; type: biochemical; conditions: for kcat/Km: specificity constant, 15 nM refolded MT1-MMP, 37 °C, pH 8.0, mean ± SD
Procedure, shortened: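 Refolded His-tagged human MT1-MMP catalytic/hinge construct (E. coli), 15 nM, with 0.5–4.5 μM FRET probes at 37 °C. Initial cleavage rates measured over 28 s. Km and Vmax from Michaelis–Menten fit; kcat = Vmax/[enzyme]. Mean ± SD.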

HT-1080 tumor [3] = test: Optical in vivo imaging after intratumoral injection; design: species or system BALB/c nude mice; conditions: 50 nmol intratumoral, IVIS; for fluorescence in the tumor site: 0.5–6 h post injection
Procedure, shortened: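 Subcutaneous HT-1080 xenografts in nude mice; four groups (n = 3) with similar tumor size. Probe or control given intratumorally at 50 nmol. IVIS imaging of FAM (Ex/Em 492/518 nm) at 0.5, 1, 2, 4.5 and 6 h under 2.5% isoflurane in oxygen (1.5 L min⁻¹). Radiant efficiency quantified at tumor site.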

HT-1080 cells = test: Cell uptake / cell imaging of probes; type: cell-based, human; conditions: for cell uptake: 5 μM probe, 2 h at 37 °C, FAM fluorescence, confocal imaging
Procedure, shortened: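 HT-1080 cells in RPMI 1640 with 10% FBS, penicillin and streptomycin at 37 °C, 5% CO₂. Seeded on glass-bottom dishes overnight, then fresh medium. Incubated with 5 μM probe for 2 h at 37 °C, ± 5 μM GM6001. Washed three times with PBS, fixed 10 min in 4% paraformaldehyde, DAPI-stained, then imaged for FAM fluorescence.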

HUVEC cells = test: MTT cell cytotoxicity assay; type: cell-based, human; conditions: 10 μM to 100 μM, 48 h, Fig. S2
Procedure, shortened: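 HUVEC seeded at 4×10³–5×10³ cells/well and incubated 12 h. Then exposed to test compound at 10–100 μM for 48 h. MTT (5 mg mL⁻¹ stock in PBS) added for 4 h, formazan dissolved in DMSO, absorbance read at 490 nm.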

HT-1080 tumor [4] = test: Ex vivo tumor imaging and biodistribution after intravenous injection; type: in vivo, BALB/c nude mice; conditions: for fluorescence intensity / accumulation in the tumors: tumor cryosections 4.5 h post injection, n = 3 per group
Procedure, shortened: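 BALB/c nude mice (4 weeks old) given 1×10⁶ HT-1080 cells in PBS subcutaneously, right flank. At tumor volume ~0.5–1 cm³, four groups (n = 3) received 50 nmol probe by tail-vein injection. Tumors harvested 4.5 h later, cryosectioned, stained with DiI (membrane) and DAPI (nuclei), and examined by fluorescence microscopy.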

## HWKHLHNTKTFL [MT1-AF7p]
[1]
  effect on the catalysis of P-1 by the recombinant MT1-MMP: had no effect

## (Mca)-PLGL-(Dpa)-AR-(PEG)12-HWKHLHNTKTFL [Probe P-5]
Recombinant MT1-MMP
  selectivity for MT1-MMP compared with MMP-2: significantly higher activation folds when incubated with MT1-MMP than with MMP-2
[2]; MT1-MMP
  fold decreased Km value compared with control probe P-1: 5.4 fold
  fold enhanced hydrolysis rate (kcat) compared with control probe P-1: 2.5 fold
  fold specificity (kcat/Km) to MT1-MMP compared with control probe P-1: ~14 fold
[2]
  kcat/Km: 6150 ± 440 M⁻¹ s⁻¹

## (FAM)-PLGLK-(Dabcyl)-AR-HWKHLHNTKTFL [Probe P-9]
Recombinant MT1-MMP
  activation efficiency by MT1-MMP: lower activation efficiency than P-7; also recorded: lower activation efficiency by MT1-MMP than P-8
  selectivity for MT1-MMP compared with MMP-2: higher selectivity for MT1-MMP compared with MMP-2
Recombinant MT1-MMP; data not included
  substrate inhibition of MT1-MMP: induced the substrate inhibition of MT1-MMP at higher concentrations
HT-1080 tumor [3]
  fluorescence in the tumor site: hardly detected
HT-1080 cells
  cell uptake: higher cell uptake than P-8

## (Mca)-PLGL-(Dpa)-AR-(PEG)6-HWKHLHNTKTFL [Probe P-4]
[2]
  kcat/Km: 4420 ± 370 M⁻¹ s⁻¹

## (Mca)-PLGL-(Dpa)-AR-HWKHLHNTKTFL [Probe P-2]
Recombinant MT1-MMP; data not included
  probe concentration above which substrate inhibition of MT1-MMP was induced: higher than 1.5 μM

## (Mca)-PLGL-(Dpa)-AR-(PEG)24-HWKHLHNTKTFL [Probe P-6]
[2]
  kcat/Km: 1110 ± 90 M⁻¹ s⁻¹

## (Mca)-PLGL-(Dpa)-AR-NH2 [Probe P-1, reference compound]
[2]
  kcat/Km: 450 ± 30 M⁻¹ s⁻¹

## (FAM)-PLGLK-(Dabcyl)-AR-(PEG)12-HWKHLHNTKTFL [Probe P-7]
HUVEC cells
  cytotoxicity: low toxicity
HT-1080 tumor [3]; Ex/Em 492/518 nm, n = 3 per group
  time to maximum fluorescent intensity at tumor: about 1 h
[2]; MT1-MMP, Table S1
  Km value compared with P-5: much higher Km value of P-7 than P-5
  kcat value compared with P-5: higher kcat value than P-5
HT-1080 tumor [4]; 50 nmol i.v., 4.5 h post injection
  location of the activated probe in frozen tissue slices: located in the cytosol
HT-1080 tumor [4]; 50 nmol i.v.
  fluorescence intensity / accumulation in the tumors: strongest fluorescence intensity
HT-1080 tumor [4]; 50 nmol, tail vein injection, FAM fluorescence, Fig. S3
  organs in which the probe was activated (biodistribution): predominantly in the tumor, liver, and kidney
HT-1080 cells
  cell uptake: much higher cell uptake compared with the control cells MCF-7; also recorded: much higher cell uptake compared with P-8 and P-9
HT-1080 cells; HT-1080, 5 μM probe, GM6001 5 μM
  cell uptake in the presence of MMP inhibitor GM6001: decreased

## (FAM)-PLGLK-(Dabcyl)-AR-NH2 [Probe P-8]
Recombinant MT1-MMP
  activation efficiency by MT1-MMP: lower activation efficiency than P-7
  selectivity for MT1-MMP compared with MMP-2: higher selectivity for MT1-MMP compared with MMP-2
Recombinant MT1-MMP; data not included
  substrate inhibition of MT1-MMP: induced the substrate inhibition of MT1-MMP at higher concentrations
HT-1080 tumor [3]
  fluorescence in the tumor site: hardly detected
HT-1080 tumor [4]; 50 nmol i.v.
  fluorescence intensity / accumulation in the tumors: weaker fluorescence intensities
